Results on 70 compounds are retold here after ChEMBL document CHEMBL4513216, “Probing the Open Global Health Chemical Diversity Library for Multistage-Active Starting Points for Next-Generation Antimalarials” (ACS Infect Dis, 2020).

A short description of this data set: Toxicity liver stage against HepG2, at 10uM. Format: cell-based. Details: test concentration 10 uM, cell line HepG2-A16-CD81EGFP. Conditions: human, HepG2-A16-CD81EGFP cells; read-out: INHIBITION
Summed up: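 Uninfected HepG2-A16-CD81EGFP cells, 3 × 10^3 per well, 1536-well, plated on prespotted compound at 10 μM final, parasite-free screening media added to match infected plates; puromycin 10 μM positive, DMSO 0.5% negative; run in parallel with 48 h PbLuc assay at 37 °C, 5% CO2; viability by CellTiter-Glo luminescence, normalized to controls.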
`COc1cccc(OC)c1CN1CC(=O)N(c2ccc(C)cc2)CC1C` (stereo not given): the cytotoxicity at 10 µM amounted to 1.64%.

Regarding `COCC(=O)N1CC[C@@H]2O[C@@H](C)C[C@H]2C1`, the cytotoxicity at 10 µM was -69.6%.

As for `COCCNS(=O)(=O)c1cccc(CSC)c1`, the cytotoxicity at 10 µM amounted to 11.9%. Turning to `CN(Cc1nnc(C2CC2)o1)CC1CCCN1c1cccnn1` (stereo not given), the cytotoxicity at 10 µM is -6.54%. For the compound `Fc1cccc(OC2CCN(CCn3cc4ccccc4n3)CC2)c1`, the cytotoxicity at 10 µM was 8.33%. As for `CCOc1ccc(Cl)c(C(=O)N2CCCN(CC(N)=O)CC2)n1`, the cytotoxicity at 10 µM is -1.26%. With `CC(=O)N1CCCCC[C@@H]2[C@@H]1[C@H](c1cccc(F)c1)CN2C(=O)C1CC1`, the cytotoxicity at 10 µM is 6.75%.

`O=C(COCc1ccccc1Cl)N1CCN(c2cnccn2)CC1`: the cytotoxicity at 10 µM worked out at 7.57%. Next, `CCn1cc(CN2C[C@@H]3CCCN3C[C@H]2CCSC)cn1`: -25.4%; `Cc1ccc(CC2COCCN(S(=O)(=O)c3ccccc3)C2)nc1` (stereo not given): -4.48%; `Cc1cn([C@H]2CCNC[C@]2(C)O)c(=O)[nH]c1=O`: -6.22%. As to `COC(=O)c1ccc(CN2CCC(c3noc(C)n3)CC2)s1`, the cytotoxicity at 10 µM was -1.51%.

For `Nc1nnc(SCc2cc(=O)n3c4c(sc3n2)CCCC4)[nH]1`, the cytotoxicity at 10 µM is -4.19%. As to `Cc1cc(C2CCCN(C(=O)COc3ccccc3F)C2)n[nH]1` (stereo not given), the cytotoxicity at 10 µM was determined as 7.45%.

For `CCNC(=O)c1ccc(CNCc2c(C)nn(C)c2N(C)C)cc1`, the cytotoxicity at 10 µM is 1.71%. With `c1cncc(OCC2CN(Cc3nccs3)Cc3nccn3C2)c1` (stereo not given), the cytotoxicity at 10 µM stood at 6.9%.

Take `Cc1noc([C@H]2COC[C@H]3CN(C(=O)Cc4ccccc4F)C[C@H]32)n1`: the cytotoxicity at 10 µM was -8.52%. Turning to `Cc1cc(C)c(Cn2cncn2)cc1CN1CC[C@H](CO)[C@@H](O)C1`, the cytotoxicity at 10 µM is -5.42%. Next, `Cn1c(NCC(=O)N2CCCC2)c(C#N)c(=O)n(C)c1=O`: 15.4%; `CCN1CCN(C(=O)c2ccn(C)c(=O)c2)CC1`: 8.66%.

In the case of `CC(NCc1ccc(OCc2nccn2C)cc1)c1cccnc1` (stereo not given), the cytotoxicity at 10 µM was -4.47%. On to `N#Cc1ccc(NCCS(=O)(=O)N2CCc3ccccc32)nc1`, for which the cytotoxicity at 10 µM was -8.69%. On to `CCCn1ccnc1CN1CCN(C2CCOCC2)CC(C(N)=O)C1` (stereo not given), for which the cytotoxicity at 10 µM is -24.4%. With `c1cc2c(cc1CN1CC[C@H]3CO[C@H](CN4CCCC4)[C@H]3C1)OCO2`, the cytotoxicity at 10 µM came to 0.355%. `CCCNC(=O)C1CCN(CC(O)c2ccccc2)CC1` (stereo not given): the cytotoxicity at 10 µM was -2.21%.

`CO[C@H]1CO[C@@]2(CCCN(S(=O)(=O)c3ccccc3)C2)C1`: the cytotoxicity at 10 µM is -81.9%. In the case of `NC(=O)COc1ccc(CNC(=O)CN2CCc3ccccc32)cc1`, the cytotoxicity at 10 µM was -4.07%.

With `NCCC(=O)N1CCC2(CC1)CN(C(=O)Cc1cccc(Cl)c1)CCO2`, the cytotoxicity at 10 µM is 5.56%. The same measure for `CC(C)Cn1cc(NC(=O)N2CCOC(c3ccccc3)C2)cn1` (stereo not given): 7.59%. On to `CCN1CCN(C2CCN(Cc3noc(C4CC4)n3)CC2)C1=O`, for which the cytotoxicity at 10 µM is -8.69%. As to `O=c1[nH]c2ncccc2n1C1CCNCC1`, the cytotoxicity at 10 µM worked out at 11.5%. The same measure for `COc1ccc(CN(C)c2ccc(-c3nccn3C)nn2)cc1OC`: -3.32%; for `Cn1cccc1C(=O)N1CCn2nnc(COc3cccnc3)c2C1`: -69.7%. As to `O=C1CCSCC(C(=O)N2CCC3(CC2)OCCO3)N1` (stereo not given), the cytotoxicity at 10 µM turned out to be 0.595%.

Turning to `O=C(CCn1ccc2cc(Br)ccc21)NCc1ccc(C(=O)O)cc1`, the cytotoxicity at 10 µM was -11.8%. For the compound `O=C(NCc1nc(NC2CCCC2)c2cc(Cl)ccc2n1)c1ccoc1`, the cytotoxicity at 10 µM is -2.99%. Next, `CC(NC(=O)CSCC(N)=O)c1ccc(Oc2ccccc2)cc1` (stereo not given): 2.98%; `COCC(C)(O)CNC(=O)c1cc(-c2ccc(F)cc2)nn1C` (stereo not given): -5.1%. Regarding `CC(C)CC(NC(=O)c1ccn(C)c(=O)c1)c1ccccc1` (stereo not given), the cytotoxicity at 10 µM is -6.76%. For the compound `CCn1cc2c(n1)CN(Cc1ccc(C)o1)CC2COCC1CC1` (stereo not given), the cytotoxicity at 10 µM was -80.7%.

Turning to `CN(C)C(C(=O)N1CCC(N2CCSCC2)CC1)c1ccccc1F` (stereo not given), the cytotoxicity at 10 µM is 9.22%. Consider `CCCOc1ccc2c(c1)OCC(C(=O)NC(C)Cn1ccnc1)=C2` (stereo not given), for which the cytotoxicity at 10 µM was -4.03%.

Regarding `CCc1cc(CNC(=O)N2CCN(c3nc(C)c(C)s3)CC2)on1`, the cytotoxicity at 10 µM was -11.6%. In the case of `Cc1cccc(N2CCN(CCS(=O)(=O)c3ccc(Br)cc3)CC2)c1C`, the cytotoxicity at 10 µM is 21.9%. As to `CC(NC(=O)NC1CCN(CC2CCCC2)CC1)c1nccs1` (stereo not given), the cytotoxicity at 10 µM was determined as 3.2%. Next, `CC(O)CN1CCC(CNCc2cccc(C(N)=O)c2)CC1` (stereo not given): -8.99%; `CC(C)NC(=O)C1CN(Cc2cccs2)Cc2ccnn2C1` (stereo not given): -1.89%. In the case of `CCc1nc(CC(=O)N2CCn3c(nnc3C(F)(F)F)C2)cs1`, the cytotoxicity at 10 µM was -9.29%. For the compound `Cc1nc(CN2CCN(C(=O)CCc3cccnc3)CC2)no1`, the cytotoxicity at 10 µM was -8.64%.

With `CCc1nccn1CCC(=O)N1C[C@@H]2CC[C@H]1CN(C(=O)N(C)C)C2`, the cytotoxicity at 10 µM is -14.4%. Next, `Cc1noc([C@@H]2C[C@H]3CN(Cc4cc(C)on4)C[C@H]3O2)n1`: -9.33%; `O=C(CCCNC(=O)C1CC1)Nc1cnn(-c2ccccc2Cl)c1`: -12.3%. As for `CCCc1noc(-c2cn(CC(=O)N(CC)CC)nn2)n1`, the cytotoxicity at 10 µM was found to be 3.35%. The same measure for `Cc1cc(-c2cnc(NC3CC3)nc2-c2ccoc2)on1`: -25.6%; for `CCOC(=O)c1coc(N2CCC(C(O)CC(C)C)CC2)n1` (stereo not given): 5.78%. The same measure for `O=C(Cc1cccnc1)N1CCC2(CC1)CCN(C1CCOCC1)CC2`: -8.25%; for `COc1cccc(OCC(=O)N2CCOc3ccncc32)c1`: 7.68%. On to `CC(C)Cc1noc(-c2ccc(NCc3noc(C(C)C)n3)nc2)n1`, for which the cytotoxicity at 10 µM was 0.178%. As for `Cc1cccc(CN2C(=O)C[C@@H]3[C@@H]2CCN3Cc2ccsc2)n1`, the cytotoxicity at 10 µM was -6.63%. Next, `CN1[C@@H](c2ccccc2)[C@@H](C(=O)NCC2CCOCC2)C[C@@]1(C)C(=O)O`: -40.4%. For `CS(=O)(=O)N1CC[C@H]2O[C@H](C(=O)NCc3cccnc3)CC[C@H]21`, the cytotoxicity at 10 µM was -7.24%. The same measure for `CN(CCN1CCCCCC1)c1nccc(N2CCC(O)C2)n1` (stereo not given): 5.27%. `COCCN1C(=O)CCC12CCC(NCc1cccc(C)n1)CC2` (stereo not given): the cytotoxicity at 10 µM came to 9.4%.

In the case of `Nc1ncnc2c1ncn2[C@H]1CCN(Cc2ccsc2)CC[C@@H]1O`, the cytotoxicity at 10 µM is -4.25%. Next, `Cc1cc(CN2CCN(C(=O)Nc3cccnc3)CC2)on1`: -7.72%; `COCc1cc(N2CCc3onc(-c4cccc(OC)c4)c3C2)ncn1`: 14.4%; `O=C1CN(c2ccc(CNC(=O)NCC3CCOC3)cc2)CCN1` (stereo not given): -1.96%. On to `CCN(CC)c1ccc2ccc(C(=O)N3CCCCO3)cn12`, for which the cytotoxicity at 10 µM was found to be 5.33%. For the compound `Cc1nc(CN(Cc2ccncc2)C2CCN(C)CC2)cs1`, the cytotoxicity at 10 µM is -2.56%. The same measure for `CC1CCCN(Cc2c(C3CCOCC3)[nH]c3ncccc23)C1` (stereo not given): -2.03%.
